Results as given in ChEMBL document CHEMBL1154432, “Synthesis and pharmacological investigation of novel 4-(2-methylphenyl)-1-substituted-4H-[1,2,4]triazolo[4,3-a]quinazolin-5-ones as new class of H(1)-antihistaminic agents” (2008).

Key:
Mus musculus [1] = assay: Sedative-hypnotic activity in Swiss Albino mouse assessed as CNS depression at 5 mg/kg, po after 1 hr; type: functional
How it was run: (§1)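 The basal motor activity score was recorded first. Compound was then given orally in 1% CMC, and scores were taken at 1, 2 and 3 h post-dose. % reduction in motor activity = [(A−B)/A]×100, with A the basal score and B the post-treatment score. Significance was tested by Student's t-test.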

Mus musculus [2] = assay: Sedative-hypnotic activity in Swiss Albino mouse assessed as CNS depression at 5 mg/kg, po after 2 hrs; type: functional; how it was run: as §1
Mus musculus [3] = assay: Sedative-hypnotic activity in Swiss Albino mouse assessed as CNS depression at 5 mg/kg, po after 3 hrs; type: functional; how it was run: as §1
Cavia porcellus [4] = assay: Antihistaminic activity against Dunkin-Hartley guinea pig assessed as protection against histamine-induced bronchospasm at 10 mg/kg, po; type: functional
How it was run: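 Male Dunkin Hartley guinea pigs (250–300 g), fasted 12 h, six per group. Dosed orally in 1% CMC, then challenged with histamine aerosol (0.2% aqueous histamine acid chloride) sprayed from a pocket nebulizer into a closed cage. Preconvulsion onset time was recorded, and animals stable beyond 6 min counted as protected. Mean preconvulsion time vs control expressed as % protection.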

Cavia porcellus [5] = assay: Antihistaminic activity against Dunkin-Hartley guinea pig assessed as protection against histamine-induced bronchospasm at 10 mg/kg, po

Compound	Activity (Mus musculus [1]) [%]	Activity (Mus musculus [2]) [%]	Activity (Mus musculus [3]) [%]	Activity (Cavia porcellus [4]) [%]	Activity (Cavia porcellus [5]) [%]
Cc1ccccc1-n1c(=O)c2ccccc2n2c(N3CCCC3)nnc12	10	14	7	68.81	–
Cc1ccccc1-n1c(=O)c2ccccc2n2c(CCl)nnc12	8	13	4	68.56	–
Cc1ccccc1-n1c(=O)c2ccccc2n2c(C)nnc12	11	14	8	72.45	–
CCc1nnc2n(-c3ccccc3C)c(=O)c3ccccc3n12	13	14	9	70.78	–
CCCc1nnc2n(-c3ccccc3C)c(=O)c3ccccc3n12	13	17	8	69.47	–
Cc1ccccc1-n1c(=O)c2ccccc2n2c(N3CCOCC3)nnc12	10	15	10	70.33	–
Cc1ccccc1-n1c(=O)c2ccccc2n2c(CN3CCNCC3)nnc12	12	13	9	70.7	–
Cc1ccccc1-n1c(=O)c2ccccc2n2c(CN3CCN(C)CC3)nnc12	12	18	10	72.05	–
Cc1ccccc1-n1c(=O)c2ccccc2n2c(CN3CCCCC3)nnc12	13	16	9	69.47	–
Cc1ccccc1-n1c(=O)c2ccccc2n2cnnc12	9	11	5	69.87	–
CN(C)CCC(c1ccc(Cl)cc1)c1ccccn1.O=C(O)/C=C\C(=O)O (centres undefined) [CHLORPHENIRAMINE MALEATE]	37	32	22	–	71
